Furin inhibitor – human furin inhibitors, primary screen, biochemical, fluorescence intensity. P09958. purified furin, fluorogenic substrate cleavage. inhibition, % at 20 µM or 30 µM. 220,000 tested, 0.061% active; in the data active = inhibition above about 25%
Target sequence (P09958 108-714 limits assumed): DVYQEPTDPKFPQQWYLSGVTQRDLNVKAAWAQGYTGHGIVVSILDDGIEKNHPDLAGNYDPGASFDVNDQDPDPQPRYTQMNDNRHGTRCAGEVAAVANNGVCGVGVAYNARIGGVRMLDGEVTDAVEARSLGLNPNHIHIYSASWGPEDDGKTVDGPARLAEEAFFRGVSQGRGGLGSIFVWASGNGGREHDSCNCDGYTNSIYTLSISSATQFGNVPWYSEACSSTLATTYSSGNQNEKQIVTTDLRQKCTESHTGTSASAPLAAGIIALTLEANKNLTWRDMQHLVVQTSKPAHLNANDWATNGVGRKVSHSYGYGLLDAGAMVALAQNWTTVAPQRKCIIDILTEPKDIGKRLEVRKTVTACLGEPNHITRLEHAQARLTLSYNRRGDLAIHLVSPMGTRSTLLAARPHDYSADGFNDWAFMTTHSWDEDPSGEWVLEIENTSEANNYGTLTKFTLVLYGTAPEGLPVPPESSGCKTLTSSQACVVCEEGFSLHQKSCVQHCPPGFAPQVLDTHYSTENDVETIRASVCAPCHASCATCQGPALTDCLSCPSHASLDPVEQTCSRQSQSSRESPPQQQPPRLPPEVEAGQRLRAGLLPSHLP
L929 necroptosis – inhibitors of zVAD-triggered necroptosis, primary screen, L929 cells. L929 zVAD necroptosis rescue, ATP luminescence, 24 h; with zVAD 60 µM. viability rescue, % at 10 µM. 220,000 tested, 0.38% active;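 active = activation, scaled between plate controls, above about 75%, limit read from the data; inactive = activation under that limit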;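 also: 0% = zVAD with DMSO and 100% = DMSO alone without zVAD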
Dynein transport – inhibitors of GR-EGFP nuclear translocation, primary screen, dynein cargo transport inhibitor project, imaging, high-content, 3617.4 mouse cells; test concentration mostly 20 µM; stimulated with dexamethasone, 1 µM; active compounds read low; z-score, hits read low; 220,000 tested, 0.47% active; AID 1381, 2008;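 active = plate z-score of nuclear minus cytoplasmic receptor signal below a set negative limit, without overly bright fluorescence or cell loss, cut at about -3.5 in these data, passing the limit was not always enough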;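 also: z-score of nuclear minus cytoplasmic ring GR-EGFP intensity difference per well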
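Medium: Induction medium lacking tetracycline, stripped serum | Probe or stimulus: 1.0 µM final dexamethasone stimulus | Schedule: 48 h induction, then 1 h compound, then 30 min agonist, 37 °C | Signal: Automated 10x imaging of fixed Hoechst-stained cells | Evaluation: Per-cell GR-EGFP intensity, nucleus versus surrounding cytoplasmic ring, well-averaged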
Autophagy mod – autophagy modulators in MEF cells, primary screen, imaging, high-content, MEF GFP-LC3; calls only at 10 µM (by protocol); MEF GFP-LC3 puncta imaging; test concentration mostly 10 µM; 190,000 tested, 0.98% active;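 active = percentage of spot-positive cells more than 3 SD above its plate mean, without a fluorescence outlier flag or 80% toxicity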;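 also: spot-positive cell cutoff set from DMSO-treated cells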
TNF necrop inh – inhibitors of TNF-alpha triggered necroptosis, primary screen, cell-based, Jurkat FADD-/-, single concentration; Jurkat FADD-/- TNF necroptosis rescue, ATP luminescence, 24 h; 0 = TNF only, 100 = no-TNF cells; activation (protection from cell death), % at 10 µM; 220,000 tested, 0.068% active; AID 463075, 2010;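 active = activation, meaning protection from cell death, of at least 50% relative to plate controls; inactive = activation below 50%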;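 also: necroptosis triggered by 40 ng/mL TNF-alpha added together with compound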
HSV augment – enhancers of HSV replication in host cells, fold increase, host cell viability; maximum fold increase; AID 1956, 2009; 220,000 tested, 0.005% active; HSV replication augmentation in cells; in the data active = maximum fold increase above about 1.5; tested in PC3 cells
zVAD death conf – inhibitors of zVAD-triggered necroptosis in L929, confirmation, L929 cells, duplicate runs; 760 tested, 16% active; L929 zVAD-induced necroptosis rescue, ATP luminescence, 24 h; shares compounds with L929 necroptosis; activation (protection from necroptosis), % at 10 µM;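 active = mean protection from necroptosis of at least 50% over duplicate tests; inactive = mean protection below 50%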;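 also: 0% = cells with zVAD alone and 100% = vehicle cells without zVAD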
An asterisk follows results filed as active; i = inactive; nt = no result given. Most compounds without a hit are left out; they make up all but 1.8% or so of the library.

SMILES | Furin inhibitor | L929 necroptosis | Dynein transport | Autophagy mod | TNF necrop inh | HSV augment | zVAD death conf
COc1cc(NC(=S)Nc2ccccn2)c(OC)cc1Cl | -31.2 | 78.8* | 0.263 | i | 1.5 | i | 7.3
Cc1ccc2c(c1)C(=O)C(=O)N2CC(=O)OC(C)C | -19.2 | 0.6 | 0.335 | i | -1.4 | i | nt
CC1CCCC(C)N1C(=O)COc1ccc(C(=O)N/N=C/c2ccc(C(=O)O)cc2)cc1 (stereo not given) | -29.8 | 1.4 | -0.314 | i | -0.4 | i | nt
CCC(C)[C@H](NC(=O)Nc1cccc(OC)c1)C(=O)OC (stereo not given in full) | -18.1 | -0.4 | -0.242 | i | -2.5 | i | nt
CCCCCc1cc(O)c2c(C)cc(=O)oc2c1 | -32.0 | 0.2 | -0.41 | i | -5.2 | i | nt
COc1cc(NC(=O)c2cnc(N)s2)cc(C(=O)Nc2cccc(C(F)(F)F)c2)c1 | -25.3 | 79.5* | -0.633 | nt | 5.9 | i | 74.3*
CCC(=O)Oc1ccc(-c2cnc3ccccc3n2)cc1 | -17.7 | 89.2* | -0.748 | i | -3.0 | i | 39.3
O=C(CN1C(=O)C2C3C=CC(C4CC34)C2C1=O)Nc1cnc2ccccc2c1 (stereo not given) | -16.4 | 75.3* | -0.365 | i | 5.2 | i | 0.4
Cc1ccc(C(=O)Nc2cccc(C(F)(F)F)c2)cc1NC(=O)c1nccn1C | -17.9 | 81.8* | -0.439 | nt | 3.9 | i | 10.2
O=c1c2ccccc2nc(/C=C/c2ccc([N+](=O)[O-])cc2)n1CCCO | 1.7 | 2.5 | -0.309 | i | -0.9 | i | nt
Oc1ccc(-c2csc(Nc3ncccn3)n2)cc1O | -15.0 | 79.2* | -0.834 | i | 22.4 | i | 60.2*
Cc1ccccc1Oc1cc(-n2ncc(Cl)c(Cl)c2=O)ncn1 | -21.6 | 84.9* | -3.03 | i | -13.6 | i | 2.7
CC(C)(C)C(=O)Nc1cccc2[nH]ncc12 | -14.9 | 2.3 | 0.211 | i | 0.6 | i | nt
CCCN1C(=O)c2ccc(C(=O)Nc3nccs3)cc2C1=O | -18.7 | 0.0 | -0.442 | i | -0.9 | i | nt
CC(=O)c1c(C)[nH]c(C(=O)OCC(=O)Nc2ccc(Cl)c(S(=O)(=O)N(C)C)c2)c1C | -15.6 | 79.7* | -0.113 | nt | -7.0 | i | 2.8
Cc1ccc(NC(=O)Nc2cccnc2)cc1NC(=O)Nc1cccnc1 | -16.1 | 77.3* | -1.25 | nt | -10.7 | i | 5.6
O=c1cc(N2CCN(c3cccc(Cl)c3)CC2)[nH]c(=O)n1C1CCCCC1 | -20.0 | 81.2* | -0.75 | i | 32.5 | i | 44.0
c1ccc(-n2cnc3cc(NCc4ccccn4)ccc32)cc1 | -8.4 | 76.4* | -0.461 | i | -0.7 | i | 62.9*
CC(NCC(O)c1ccc([N+](=O)[O-])cc1)C12CC3CC(CC(C3)C1)C2 (stereo not given) | -15.3 | 1.1 | 0.772 | nt | 0.2 | i | nt
Cc1ccc(S(=O)(=O)N2CCCCC2)cc1NC(=O)COc1ccccc1F | -7.9 | 2.1 | -0.144 | i | 1.8 | i | nt
Cc1ccc(Nc2cc(C)nn2-c2nc(C)cc(C)n2)cc1 | -3.7 | 0.0 | 2.41 | i | -2.9 | i | nt
O=C(Nc1cnccn1)c1cccc(C(F)(F)F)c1 | -22.1 | 1.6 | -0.581 | i | 0.0 | i | nt
CCCCOP(=O)(c1ccc(N(C)C)cc1)C(Nc1ccccc1)c1ccccc1 (stereo not given) | 15.6 | 0.7 | 1.82 | i | -0.1 | i | nt
Cc1cc(C)c2[nH]c(=O)c(CN(Cc3cccs3)C(=S)NCc3ccco3)cc2c1 | -4.0 | 2.6 | 0.0979 | i | 5.8 | i | nt
O=C(c1ccco1)N1CCN(C(=O)c2ccc(COc3ccc(Cl)cc3Cl)o2)CC1 | -15.2 | 86.4* | -0.0474 | i | -10.7 | i | 34.8
SMILES | Furin inhibitor | L929 necroptosis | Dynein transport | Autophagy mod | TNF necrop inh | HSV augment | zVAD death conf
Cc1c(-c2ccccc2)nc2ccccc2c1C(=O)NCc1cccs1 | -10.2 | 0.4 | -1.12 | i | -1.7 | i | nt
O=[N+]([O-])c1ccccc1-c1ccc(/C=N/n2cnnc2)o1 | -6.8 | -0.1 | 0.00631 | i | -5.8 | i | nt
S=C(NCCc1ccc(Cl)cc1)NC1CC1 | -32.9 | 91.8* | 0.985 | i | -0.1 | i | 5.8
Cc1cc(C(=O)NC(C)Cc2ccccc2)cc(C)c1[N+](=O)[O-] (stereo not given) | -13.4 | 11.7 | -0.126 | i | 0.6 | i | nt
Cc1ccc(CN2CCS(=O)(=O)CC2)o1 | -30.5 | 82.7* | 0.165 | i | 13.6 | i | 5.4
O=C(Nc1ccc2nc(-c3ccccc3)[nH]c2c1)c1ccco1 | -31.3 | 15.1 | 0.00972 | i | 0.0 | i | nt
COc1ccc(C2Nc3ccccc3C(=O)N2O)cc1CN1CCOCC1 (stereo not given) | -13.2 | 1.4 | -0.312 | i | 2.0 | i | nt
Cc1cccc2[nH]c(-c3ccc(NC(=O)c4ccco4)cc3)nc12 | -18.1 | 83.6* | 0.14 | i | 0.4 | i | 1.6
O=c1cc(N2CCN(c3ccccc3)CC2)[nH]c(=O)n1C1CCCCC1 | -14.0 | 81.2* | 0.795 | i | 21.3 | i | 25.8
N#Cc1ccc(NCC(=O)Nc2ccc3c(c2)OCCO3)cc1 | -26.9 | 65.9 | -0.83 | i | 2.1 | i | nt
COC(=O)c1ccc(NC(=O)c2cccc(C)c2[N+](=O)[O-])cc1 | -20.5 | 84.6* | 0.473 | i | 3.7 | i | 2.8
CC1CCN(S(=O)(=O)c2ccc3c(c2)c(=O)c(C(=O)NCc2ccccc2Cl)cn3C)CC1 | -3.6 | nt | 1.34 | i | -1.2 | i | nt
CCn1nccc1C(=O)Nc1nccs1 | 2.9 | 85.3* | 1.55 | i | 3.6 | i | 37.4
N=C1S/C(=C\c2ccc(O)cc2)C(=O)N1c1ccc(F)cc1 | -18.6 | 80.4* | -0.863 | i | 1.8 | i | 1.4
O=C(CCC(=O)N1CCN(C(=O)c2ccco2)CC1)c1ccc(F)cc1 | -24.8 | 75.8* | 0.952 | i | -0.5 | i | 1.8
O=C(Nc1nccs1)c1ccc(CSc2nnnn2-c2ccccc2)cc1 | -18.1 | 87.3* | -0.883 | i | 14.4 | i | 89.3*
Cc1ccc2[nH]c3c(c2c1)CCC3=O | -22.2 | 0.2 | 0.491 | i | -2.6 | i | nt
O=c1[nH]c2ccccc2nc1N1CCOCC1 | -11.9 | 0.8 | -0.363 | i | -1.0 | i | nt
Cc1cccc(OCCCC(=O)Nc2nccs2)c1 | -25.0 | 89.1* | -0.483 | i | 9.2 | i | 2.6
Oc1c(Br)cc(C2N=C(c3ccccc3)NO2)cc1Br (stereo not given) | -21.1 | 80.0* | -0.134 | i | -0.1 | i | 4.1
CN1C(=O)S/C(=C\c2ccccc2OCc2ccc(C(=O)O)cc2)C1=O | -9.8 | 54.4 | 0.721 | i | 2.5 | i | nt
COC(=O)c1cc(=O)n(Cc2cccs2)c(=Nc2ccc(F)cc2)s1 | -17.9 | -0.6 | -1.61 | i | -5.9 | i | nt
COC(C(=O)Nc1ccc(F)cc1F)c1ccccc1 (stereo not given) | -22.6 | 83.2* | -0.926 | i | 96.8* | i | 40.2

Bioassay records: PubChem BioAssay, several laboratories
